Data set [1] deals with DR5. Put plainly: DR5 immunoblot, MDA-MB-468 cells. In kind it is cell-based. The following applies: MDA-MB-468, 24 h; for Effect on DDA-induced DR5 upregulation and oligomerization: with 2.5 μM dMtcyDTDO, 20 μM CEAPIN-A7, 10 μM KIRA-6, 10 μM AMG-44; for DR5 levels and disulfide bonding (electrophoretic mobility): non-reducing immunoblot, dFtcyDTDO 2.5 μM, Tunicamycin 500 ng/ml, PERKi alone. In general terms: In western blotting, separated proteins are transferred to a membrane and probed.

In data set [2] the test system is DR5. Put plainly: DR5 immunoblot with autophagy/lysosome inhibitors. The note with it: inhibitor alone, absence of DDA treatment, versus vehicle. It counts as cell-based.
A further data set deals with protein synthesis. Kind of data set: Protein synthesis assay. In kind it is cell-based. The following applies: 24 h pre-treatment, 2 h pulse.
The subject of a further data set is WM793 melanoma cells. Kind of data set: MTT cell viability assay, WM793. It counts as cell-based. The note with it: 72 h. An outline of the steps: (§1)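 Cells in 10% FBS–DMEM were seeded at 7,500 per well and kept 24 h at 37°C, then exposed to test compound for 72 h at 37°C. After medium removal they received 0.5 mg/ml MTT in PBS for 1 h at 37°C. Formazan was dissolved in DMSO and absorbance read at 570 and 690 nm. At least quadruplicate technical and three biological replicates were run.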
For orientation: Tetrazolium assays rely on reduction of a dye to a coloured formazan, in cell work by metabolically active cells.

Data set [3] deals with MET. Put plainly: MET/PCSK9 maturation. In kind it is cell-based. The note with it: HepG2, PERKi alone 1 μM, 24 h. An outline of the steps:
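HepG2 cells were grown in 10% FBS–DMEM at 37°C and 5% CO₂, then treated for 24 h. Cell lysates were run on immunoblots, under reducing conditions for MET.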

The subject of data set [4] is MDA-MB-468 breast cancer cells. Put plainly: MTT cell viability assay, MDA-MB-468. In kind it is cell-based. The following applies: 72 h. A digest of the protocol:
as §1

Data set [5] concerns MET. Put plainly: MET/PCSK9 maturation. The note with it: MDA-MB-468, PERKi alone 1 μM, 24 h. It counts as cell-based.
Data set [6] deals with DR5. Put plainly: DR5 immunoblot, HaCaT keratinocytes. It counts as cell-based, human. The following applies: 2.5 μM, 24 h, reducing immunoblot.
For data set [7], the system named is DR5. Put plainly: DR5 immunoblot, MCF10A cells. It counts as cell-based. The following applies: non-transformed MCF10A, 2.5 μM, 24 h, reducing immunoblot.
Another data set concerns DcR2. Put plainly: DcR2 immunoblot. The note with it: after dFtcyDTDO treatment. It counts as cell-based.
Data set [8] deals with DR5. Kind of data set: DR5 immunoblot, T47D cells. It counts as cell-based. The note with it: 2.5 μM, 24 h, reducing immunoblot.
For the next data set, the system named is 012/LVM2/LR10 tumors. Put plainly: 012/LVM2/LR10 xenograft tumor study, H&E tumor histology. In kind it is in vivo. The note with it: 10 mg/kg dMtcyDTDO, 20 days, mice bearing 012/LVM2/LR10 tumors, versus vehicle.
Data set [9] in a line: Metabolic stability in human liver microsomes. The following applies: supplemented with NADPH (1 mM); substrate 10 μM; 1 mg/ml protein.

Read-outs that look alike come from different tables or passages of the source.

This is an account of results in PMC11989202 (Molecular cancer research : MCR, 2025).

Consider `Cc1ccc2cc(-c3c(C)ccc(C(=O)c4c(-c5ccccc5)n(C)n(-c5ccccc5)c4=O)c3N)ccc2n1` [AMG44], for which the “Effect on DDA-induced DR5 upregulation and oligomerization” value in the data set on DR5 [1] was “potentiated DDA-induced DR5 upregulation and oligomerization”.

Take `CO/C1=C\C(C)=C\[C@@H](C)[C@@H](O)[C@@H](C)C/C(C)=C/C=C/[C@H](OC)[C@@H]([C@@H](C)[C@@H](O)[C@H](C)[C@@]2(O)C[C@@H](O)[C@H](C)[C@@H](C(C)C)O2)OC1=O` [Bafilomycin A1]: in the data set on DR5 [2], the DR5 levels result is “increased levels of monomeric and oligomeric DR5 isoforms”.

As to `O=C(Nc1cnn(Cc2ccc(C(F)(F)F)cc2C(F)(F)F)c1)c1cc(-c2ccco2)on1` [CEAPIN-A7], the “Effect on DDA-induced DR5 upregulation and oligomerization” value in the data set on DR5 [1] was “without effect”.

Regarding `CCN(CC)CCCC(C)Nc1ccnc2cc(Cl)ccc12` (stereo not drawn) [Chloroquine], in the data set with DR5 [2], the DR5 levels result was “increased DR5 levels”.

Turning to `CC(C)(C)c1nc(-c2ccc(NC(=O)Nc3cccc(C(F)(F)F)c3)c3ccccc23)c2c(N)nccn12` [KIRA-6], the “Effect on DDA-induced DR5 upregulation and oligomerization” value in the data set with DR5 [1] was “negated DR5 and TNFR1 upregulation by DDA treatment”.

Regarding `Cn1cc(-c2ccc3c(c2)CCN3C(=O)Cc2cccc(C(F)(F)F)c2)c2c(N)ncnc21` [PERKi], the “Protein synthesis (3H-Leucine incorporation) in the presence of Tunicamycin” value in the data set on protein synthesis was “increased protein synthesis”. In addition, the “Protein synthesis (3H-Leucine incorporation) in the presence of dFtcyDTDO” value in the data set with protein synthesis is “further decreased protein synthesis”. Also, the “Cell viability (MTT)” value (with WM793 melanoma cells (PERKi alone); in data set [4] (PERKi alone)) was “little effect on cell viability” each time. Moreover, the “Effect on dFtcyDTDO cytotoxicity (MTT)” value (with WM793 melanoma cells (combination with dFtcyDTDO); in data set [4] (combination with dFtcyDTDO)) was “strongly potentiated dFtcyDTDO cytotoxicity” each time. In addition, the “MET or PCSK9 processing” value with MET [3] and in the data set on MET [5] was “no effect on MET or PCSK9 processing” in each case. Also, the “DR5 levels and disulfide bonding (electrophoretic mobility)” value (shortened to “DR5 levels and disulfide bonding”) in the data set with DR5 [1] is “no discernable effect”.

Take `CC(C)(O)CNc1ncc(-c2ccnc(Nc3ccnc(Cl)c3)n2)c(CC2CC2)n1` [VPS34i]: the DR5 levels result in the data set with DR5 [2] is “increased DR5 expression to a similar extent as Bafilomycin”.

With `O=S1(=O)CC2CC(F)C(F)CC2CS1` (stereo not drawn) [dFtcyDTDO], the “t1/2 in human liver microsomes” value is > 60 min. For the same molecule, the DR5 levels entry with DR5 [6] is given as “did not increase DR5 levels”. Besides, in the data set on DR5 [7], the DR5 levels entry is “did not increase DR5 levels”. In addition, the “DR5 levels and disulfide bonding” value in the data set with DR5 [1] is “altered DR5 levels and disulfide bonding”. The DcR2 levels entry with DcR2 is “upregulation of DcR2”. Also, the DR5 levels result in the data set on DR5 [8] is on record as “increased DR5 levels”.

Take `CO[C@H]1C[C@@H]2CS(=O)(=O)SC[C@H]2C[C@@H]1OC` [dMtcyDTDO]: the DR5 levels result with DR5 [6] and in the data set on DR5 [7] was “did not increase DR5 levels” in each case. Also, the “Breast tumor tissue histology (H&E)” value in the data set on 012/LVM2/LR10 tumors was “extensive death of tumor tissue”. Moreover, the “t1/2 in human liver microsomes” value in data set [9] came out at 47.9 min.

Consider `O=S1(=O)CC2CCCCC2CS1` (stereo not drawn) [tcyDTDO], for which the “t1/2 in human liver microsomes” value turned out to be 11.9 min.

In the case of Tunicamycin, the “DR5 levels and disulfide bonding” value in the data set with DR5 [1] is on record as “increased DR5 levels without altering its mobility”.
